# Assays:
# [1] = test system: Beagle dogs; experiment: 90‐day oral gavage study; assay type: in vivo
# [2] = Mass balance with volatile trapping and tissue distribution study; assay type: in vivo, male Wistar rats
# How it was run: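 Mass balance under OECD TG 417 in male Wistar rats given a single oral dose of 500 mg/kg bw 14C-labelled test compound. Rats were housed individually in air-tight glass metabolism cages. Volatiles were adsorbed in trapping solutions over 0–8 h and 8–24 h, and urine and faeces were collected over 0–24 h. Tissues, carcass and GI contents were taken at 24 h and results expressed as % of dose.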
# [3] = Skin irritation study
# [4] = test system: Wistar rats; experiment: 52‐week oral gavage study; assay type: in vivo
# [5] = test system: Chinese hamster V79 cells; experiment: In vitro micronucleus assay; assay type: cell-based
# How it was run: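 OECD TG 487 study, non-GLP, in Chinese hamster V79 cells. Concentrations were set from a dose-range finding test. Without S9-mix, cells had continuous 24 h treatment up to 1,243 μg/mL. With S9-mix, cells had short 4 h treatment plus 20 h recovery up to 310 μg/mL. Micronuclei were scored against the historical vehicle control range.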
# [6] = test system: bone marrow cells of NMRI BR mice; experiment: In vivo micronucleus test, intraperitoneal
# How it was run: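 A preliminary intraperitoneal toxicity study in NMRI BR mice set the top dose for the OECD TG 474 bone marrow micronucleus test. In the main test, mice were dosed ip at 250, 500 and 1,000 mg/kg bw and sampled at 24 h; top-dose and control groups were also sampled at 48 h. 2,000 PCEs were scored per animal.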
# [7] = First in vivo toxicokinetic study; parameters: species or system male Wistar rats
# How it was run: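 Male Wistar rats received a single oral dose of 500 mg/kg bw 14C-labelled test compound under OECD TG 417 and were killed 48 h post-dose. Total radioactivity was measured in plasma, excreta and selected organs and tissues. Tissue levels were expressed as μg test-compound-eq/g and recovery as % of applied dose.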
# [8] = test system: Salmonella Typhimurium (TA98, TA100, TA1535 and TA1537) and Escherichia coli WP2uvrA; experiment: Bacterial reverse mutation assays; assay type: cell-based; conditions: up to 5,000 μg/plate, with or without S9‐mix
# [9] = test system: human peripheral blood lymphocytes; experiment: In vitro micronucleus assay; assay type: cell-based
# [10] = Third in vitro rumen fluid trial; conditions: 39°C
# [11] = ADME in a lactating goat; assay type: in vivo
smiles,measurement,setting,value
"O=[N+]([O-])OCCCO [3‐NOP, propan‐1,3‐diol‐mononitrate]",NOAEL,"[1]; females, severe clinical signs in one female",100 mg 3‐NOP/kg bw per day
same,NOAEL,[1]; males,300 mg 3‐NOP/kg bw per day
same,Radioactivity exhaled,[2]; 0 to 8 h post‐dose,64.3%
same,Dose recovered in faeces,[2]; 0 to 24 h,1.2 % of the dose
same,Dose recovered in urine,[2]; 0 to 24 h,9.8 % of the dose
same,Radioactivity exhaled,[2]; 8 to 24 h post‐dose,13.0%
same,Dose in the gastrointestinal tract content,[2]; 24 h,0.5 % of the dose
same,Dose remaining in the tissues and carcass,[2]; 24 h,7.7 % of the dose
same,Overall recovery of radioactivity,[2]; 24 h,99.3%
same,Dose recovered from the volatile traps (almost all as 14CO2),[2]; 24 h after single oral 500 mg/kg bw,77.4 % of the dose
same,Mean concentration of radioactive compounds in blood,[2]; 24 h post‐dose,48.7 μg 3‐NOP‐eq/g
same,Radioactivity concentration in adrenal glands,[2]; 24 h post‐dose,159.3 μg 3‐NOP‐eq/g
same,Radioactivity concentration in brain,[2]; 24 h post‐dose,24.8 μg 3‐NOP‐eq/g
same,Radioactivity concentration in fat,[2]; 24 h post‐dose,58.9 μg 3‐NOP‐eq/g
same,Radioactivity concentration in kidney,[2]; 24 h post‐dose,118.4 μg 3‐NOP‐eq/g
same,Radioactivity concentration in liver,[2]; 24 h post‐dose,184.5 μg 3‐NOP‐eq/g
same,Radioactivity concentration in muscle,[2]; 24 h post‐dose,42.4 μg 3‐NOP‐eq/g
same,Skin irritation potential,[3],skin irritant
same,NOAEL,[4]; females,600 mg 3‐NOP/kg bw per day
same,NOAEL,[4]; males,100 mg 3‐NOP/kg bw per day
same,Micronucleus frequency,"[5]; absence of metabolic activation, up to 1,243 μg/mL, 24 h",no increase in micronucleus frequency
same,Micronucleus frequency,"[5]; presence of metabolic activation, up to 310 μg/mL, 4 + 20 h",statistically significant increase in micronuclei
same,Frequency of micronuclei,"[6]; 250, 500 and 1,000 mg/kg bw intraperitoneally",comparable between treated and negative control groups
same,Dose showing mortality,"[6]; preliminary toxicity study, intraperitoneal","2,000 mg/kg bw"
same,Mean overall recovery of the radioactivity applied,[7]; 48 h,28%
same,"Radioactivity recovered from tissues, organs and carcass",[7]; 48 h,5.5 % of the dose
same,Radioactivity remaining in gastrointestinal content,[7]; 48 h,0.2 % of the dose
same,Radioactivity concentration in adrenal glands,[7]; 48 h after 500 mg/kg bw,113.9 μg 3‐NOP‐eq/g
same,Radioactivity concentration in brain,[7]; 48 h after 500 mg/kg bw,31.2 μg NOP‐eq/g
same,Radioactivity concentration in fat,[7]; 48 h after 500 mg/kg bw,23.5 μg NOP‐eq/g
same,Radioactivity concentration in kidney,[7]; 48 h after 500 mg/kg bw,71.6 μg 3‐NOP‐eq/g
same,Radioactivity concentration in liver,[7]; 48 h after 500 mg/kg bw,139.6 μg 3‐NOP‐eq/g
same,Radioactivity concentration in muscle,[7]; 48 h after 500 mg/kg bw,27.1 μg NOP‐eq/g
same,Radioactivity recovered in total excreta,[7]; at 48 h,20 % of the dose
same,Radioactivity recovered in urine,[7]; first 24 h,17.6 % of the dose
same,Radioactivity recovered in urine,[7]; interval 24‐48 h,0.3 % of the dose
same,Cmax radioactivity in plasma,[7]; single oral 500 mg/kg bw,about 600 μg 3‐NOP‐eq/g
same,Radioactivity in plasma after 48 h,[7]; single oral 500 mg/kg bw,27 μg 3‐NOP‐eq/g
same,Time of Cmax radioactivity in plasma,[7]; single oral 500 mg/kg bw,1 h
same,Radioactivity excreted in faeces,[7]; within 48 h,2.3 % of the dose
same,Revertant colonies,[8],No increase in the mean number of revertant colonies
same,Frequency of micronuclei,"[9]; 164, 512 and 1,211 μg/mL, with and without S9‐mix",no increase in the frequency of micronuclei
same,Cytotoxicity,"[9]; up to 1,211 μg/mL",No cytotoxicity
same,3‐NOP concentration remaining after 16 h,"[10]; 1 mg/L, anaerobic, n = 6",1.0%
same,3‐NOP concentration remaining after 16 h,"[10]; aerobic control, n = 2",31.9%
same,Milk radioactivity in the aqueous phase of milk,[11]; 0–8 h after the sixth day of administration,75.2%
same,Radioactivity excreted via faeces,"[11]; 4.34 mg/kg bw per day, 7 days",1.9 % of total radioactivity appli
same,Radioactivity excreted via milk,"[11]; 4.34 mg/kg bw per day, 7 days",6.42 % of total radioactivity appli
same,Radioactivity excreted via urine,"[11]; 4.34 mg/kg bw per day, 7 days",3.5 % of total radioactivity appli
same,Radioactivity in the intestinal tract content,"[11]; 4.34 mg/kg bw per day, 7 days",1.14 % of total radioactivity appli
same,Radioactivity remaining in the total edible tissues,"[11]; 4.34 mg/kg bw per day, 7 days",4.98 % of total radioactivity appli

# Source: PMC8603004 (EFSA Journal, 2021)
